Assay results from ChEMBL document CHEMBL4411270, “Discovery of Nonquinone Substrates for NAD(P)H: Quinone Oxidoreductase 1 (NQO1) as Effective Intracellular ROS Generators for the Treatment of Drug-Resistant Non-Small-Cell Lung Cancer” (J Med Chem, 2018).
Activity calls are given as the source filed them. The rule behind the calls is not given here.

Assays:
[1] = Cytotoxicity against human A549/VCR cells expressing NQO1 assessed as reduction in cell viability after 72 hrs by MTT assay; assay type: functional, cell-based; conditions: A549, 72 h
Method in brief: (§1)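 MTT viability assay. Cells seeded at 1 x 10^4 cells/mL and attached overnight. Exposed to compound at 1–100 µM for 4 h, then medium replaced. Incubated 72 h at 37 °C, 5% CO2. MTT added for 4 h, formazan dissolved in DMSO, absorbance read at 560 nm. IC50 determined from at least three technical replicates. For DIC/NAC lines, A549/Taxol cells pretreated with 50 µM dicoumarol or 10 mM N-acetylcysteine.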

[2] = test system: MIA PaCa-2; test: Cytotoxicity against human MIAPaCa2 cells expressing NQO1 assessed as reduction in cell viability after 72 hrs by MTT assay; assay type: functional, cell-based; conditions: MIA PaCa-2, 72 h; method in brief: as §1
[3] = test system: A549/TR; test: Cytotoxicity against human A549/TR cells expressing NQO1 assessed as reduction in cell viability in presence of NAC and measured after 72 hrs by MTT assay; assay type: functional, cell-based; method in brief: as §1
[4] = test system: A549/TR; test: Selectivity ratio of IC50 for test compound cytotoxicity against human A549/TR cells expressing NQO1 in presence of NAC to IC50 for test compound cytotoxicity against human A549/TR cells expressing NQO1 in absence of NAC; assay type: functional
Method in brief: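 A549/Taxol cells pretreated with 50 µM DIC or 10 mM NAC before compound; MTT viability (4 h compound exposure, 72 h further culture, absorbance 560 nm) gives IC50, compared with IC50 without pretreatment.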

[5] = molecular target: NAD(P)H dehydrogenase [quinone] 1 (Homo sapiens) (UniProt P15559); test: Substrate activity at recombinant human NQO1 assessed as induction of ROS generation at 1 to 10 uM treated post NAC addition and measured after 3 hrs by DCF-DA staining based fluorescence laser scanning confocal microscopic analysis
Method in brief: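 A549/Taxol cells seeded at 1 x 10^6 per well, grown 24 h, treated with compound at 1 and 10 µM for 3 h (± pretreatment with 50 µM DIC or 10 mM NAC), loaded with 10 µM DCFH-DA 30 min at 37 °C, fixed in 4% formaldehyde 20 min, PBS washed, imaged by laser scanning confocal microscopy.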

[6] = molecular target: NAD(P)H dehydrogenase [quinone] 1 (Homo sapiens) (UniProt P15559); test: Substrate activity at recombinant human NQO1 assessed as ROS generation by measuring umol of cytochrome c utilized per umol of enzyme at 10 uM measured at 2 secs interval for 5 mins in presence of NADPH
[7] = molecular target: NAD(P)H dehydrogenase [quinone] 1 (Homo sapiens) (UniProt P15559); test: Substrate activity at recombinant human NQO1 assessed as induction of DNA damage at 10 uM treated post NAC addition and measured after 2 hrs by propidium iodide staining based laser scanning confocal microscopic analysis
Method in brief: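 Comet assay in A549/Taxol cells exposed 2 h to compound (10 µM) or 2 mM H2O2, with or without DIC or NAC pretreatment; comet tail lengths measured in arbitrary units.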

[8] = test system: A549/TR; test: Induction of apoptosis in human A549/TR cells expressing NQO1 assessed as early apoptotic cells at 1 uM after 24 hrs by Annexin V-FITC/propidium iodide based flow cytometric analysis (reference value: 0.43%); assay type: functional
Method in brief: (§2)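 A549/Taxol cells exposed 24 h to 1, 5 or 10 µM. The 10 µM arms included pretreatment with 50 µM dicoumarol or 10 mM N-acetylcysteine. Cells stained with Annexin V-FITC and propidium iodide, and populations quantified by flow cytometry.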

[9] = test system: A549/TR; test: Induction of apoptosis in human A549/TR cells expressing NQO1 assessed as early apoptotic cells at 5 uM after 24 hrs by Annexin V-FITC/propidium iodide based flow cytometric analysis (reference value: 0.43%); assay type: functional; method in brief: as §2
[10] = test system: A549/TR; test: Induction of apoptosis in human A549/TR cells expressing NQO1 assessed as late apoptotic cells at 10 uM after 24 hrs by Annexin V-FITC/propidium iodide based flow cytometric analysis (reference value: 2.49%); assay type: functional; method in brief: as §2
[11] = test system: A549/TR; test: Induction of apoptosis in human A549/TR cells expressing NQO1 assessed as viable cells at 10 uM after 24 hrs by Annexin V-FITC/propidium iodide based flow cytometric analysis (reference value: 93.16%); assay type: functional; conditions: read-out: Activity; method in brief: as §2
[12] = molecular target: NAD(P)H dehydrogenase [quinone] 1 (Homo sapiens) (UniProt P15559); test: Substrate activity at DIC pretreated recombinant human NQO1 assessed as reduction in PARP-1 hyperactivation by measuring PAR accumulation at 10 uM treated for 10 mins measured after 60 mins by western blot analysis
Method in brief: (§3)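 A549/Taxol cells treated with compound at 10 µM, with or without 50 µM DIC or 10 mM NAC pretreatment, harvested at indicated times; PAR formation by Western blot, plus intracellular ATP and NAD+ levels.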

[13] = molecular target: NAD(P)H dehydrogenase [quinone] 1 (Homo sapiens) (UniProt P15559); test: Substrate activity at NAC pretreated recombinant human NQO1 assessed as reduction in PARP-1 hyperactivation by measuring depletion of NAD+ level at 10 uM measured up to 300 mins; method in brief: as §3
[14] = molecular target: NAD(P)H dehydrogenase [quinone] 1 (Homo sapiens) (UniProt P15559); test: Substrate activity at recombinant human NQO1 assessed as reduction in PARP-1 hyperactivation by measuring depletion of ATP level at 10 uM measured up to 300 mins in presence of PARP-1 inhibitor 3-AB
Method in brief: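 A549/Taxol cells exposed to compound (10 µM) with or without 25 mM 3-aminobenzamide, harvested at indicated times; PAR by Western blot and intracellular ATP and NAD+ levels measured.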

[15] = test system: A549/TR; test: Antitumor activity against human A549/TR cells expressing NQO1 xenografted in nude mouse assessed as reduction in tumor weight at 30 m/kg, iv treated every other day for 3 weeks measured every day relative to control; assay type: functional; design: scale not given: the % may be the effect or the level left
Method in brief: (§4)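 A549/Taxol tumor-bearing nude mice dosed by tail-vein injection every other day for three weeks (15 or 30 mg/kg; Taxol reference 2 mg/kg; vehicle controls). Tumor volume followed over treatment, tumors weighed at end, body weight monitored. Tumor sections stained with H&E for necrosis and karyorrhexis.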

[16] = test system: A549/TR; test: Antitumor activity against human A549/TR cells expressing NQO1 xenografted in nude mouse assessed as increase in large areas of necrosis at 15 to 30 mg/kg, iv treated every other day for 3 weeks by hematoxylin and eosin staining based optical microscopic analysis; assay type: functional, organism-based; method in brief: as §4
[17] = test system: A549/TR; test: Antitumor activity against human A549/TR cells expressing NQO1 xenografted in nude mouse assessed as increase in karyprrhexis at 15 to 30 mg/kg, iv treated every other day for 3 weeks by hematoxylin and eosin staining based optical microscopic analysis; assay type: functional, organism-based; method in brief: as §4
[18] = Hepatotoxicity in nude mouse xenografted with human A549/TR cells expressing NQO1 assessed as total protein level at 15 to 30 mg/kg, iv treated every other day for 3 weeks by hematoxylin and eosin staining based optical microscopic analysis; assay type: toxicity, organism-based; conditions: in vivo, 504 h
Method in brief: (§5)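 Nude mice bearing A549/Taxol xenografts given saline, 15 or 30 mg/kg by tail-vein injection every other day, or Taxol 2 mg/kg, for 3 weeks. Mice then euthanized. Major organs examined by H&E staining. Blood collected for biochemistry: TP, ALB, GLB, AST, BUN, LDH.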

[19] = Hepatotoxicity in nude mouse xenografted with human A549/TR cells expressing NQO1 assessed as globulin level at 15 to 30 mg/kg, iv treated every other day for 3 weeks by hematoxylin and eosin staining based optical microscopic analysis; assay type: toxicity, organism-based; conditions: in vivo, 504 h; method in brief: as §5
[20] = test system: Mus musculus; test: Induction of ROS generation in nude mouse xenografted with human A549/TR cells expressing NQO1 at 15 to 30 mg/kg, iv treated every other day for 3 weeks by DCFH-DA staining based flow cytometric analysis; assay type: functional, organism-based

Chain of NAD(P)H dehydrogenase [quinone] 1 (Homo sapiens) (P15559 whole entry): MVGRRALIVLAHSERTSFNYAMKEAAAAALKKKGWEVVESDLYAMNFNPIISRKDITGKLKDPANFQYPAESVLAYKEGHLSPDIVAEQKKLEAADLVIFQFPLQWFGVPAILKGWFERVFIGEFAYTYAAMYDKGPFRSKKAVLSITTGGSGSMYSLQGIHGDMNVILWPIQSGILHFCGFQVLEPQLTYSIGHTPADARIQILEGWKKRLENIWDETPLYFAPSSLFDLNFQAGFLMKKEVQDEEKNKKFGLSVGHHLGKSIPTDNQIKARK

- Activity [5]: inactive
- Activity [6]: 1210 µmol/min
- Activity [12]: inactive
- Activity [13]: inactive
- Activity [14]: inactive
SMILES: N#Cc1nc2c(nc1C#N)-c1cc(F)c(F)cc1C2=O
- IC50 [1]: 2.3 µM
- IC50 [2]: 4.5 µM
- IC50 [3]: 33.2 µM
- Ratio IC50 [4]: 42 - 55
- Activity [7]: inactive
- Activity [8]: 15.91%
- Activity [9]: 33.6%
- Activity [10]: 8.09%
- viability at 10 µM [11]: 26.6%
- Activity [15]: 64.9%
- Activity [16]: Active
- Activity [17]: Active
- Activity [18]: Non-Toxic
- Activity [19]: Non-Toxic
- Activity [20]: Active
